The values that follow come from the RNAGym collection of RNA variant scans (doi:10.1002/anie.201605470).

The chains are these.
B1: Osa-1-4 twister ribozyme (parent)
chain: CCGCCUAACACUGCCAAUGCCGGUCCCAAGCCCGGAUAAAAGUGGAGGGGGCGG

This data set covers variants of B1. The data set can be described thus: self-cleavage, relative activity (ratio to wild type); higher = more cleavage; co-transcriptional. Summed up:
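In vitro transcription at 37 °C for 2 h allowed the twister ribozyme to cleave itself as it was made. Its 54-nucleotide Oryza sativa template had been synthesised with 97 % wild-type base and 1 % of each other base at the 48 positions downstream of the cleavage site. A template-switching oligonucleotide was used for reverse transcription, followed by PCR amplification and deep sequencing. Whether reads carried upstream sequence set the cleavage status, and relative activity is the fraction cleaved normalised to wild type.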
On to CCGCCUAACUCUGCCAAUGCCGUUCCCAAGCCCGGAUAAAAGUGGAGGGGGCGG, for which the self-cleavage was determined as 0.01.
In the case of CCGCCUAACUCUGCCAAUGCCGAUCCCAAGCCCGGAUAAAAGUGGAGGGGGCGG it was 0.03; in that of CCGCCUAACUCUGCCAAUGCCGCUCCCAAGCCCGGAUAAAAGUGGAGGGGGCGG, 0.02.
In the case of CCGCCUAAGAAUGCCAAUGCCGGUCCCAAGCCCGGAUAAAAGUGGAGGGGGCGG it was 0.19.
Turning to CCGCCUAAAAAUGCCAAUGCCGGUCCCAAGCCCGGAUAAAAGUGGAGGGGGCGG, the self-cleavage is 0.33.
In the case of CCGCCUAAUAAUGCCAAUGCCGGUCCCAAGCCCGGAUAAAAGUGGAGGGGGCGG it was 0.4; in that of CCGCCUAACUCUGCCAAUGCCGGUCCCAAGCCCGGAUAAAAGUGGAGGGGGGGG, 0.07.
Turning to CCGCCUAACUCUGCCAAUGCCGGUCCCAAGCCCGGAUAAAAGUGGAGGGGGUGG, the self-cleavage was 0.05.
CCGCCUAACUCUGCCAAUGCCGGUCCCAAGCCCGGAUAAAAGUGGAGGGGGAGG: the self-cleavage was determined as 0.04.
As for CCGCCUAACUCUGCCAAUGCCGGUCCCAAGCCCGGAUAAAAGUGGAGGGAGCGG, the self-cleavage stood at 0.05.
In the case of CCGCCUAACUCUGCCAAUGCCGGUCCCAAGCCCGGAUAAAAGUGGAGGGUGCGG, the self-cleavage amounted to 0.04.
Regarding CCGCCUAACUCUGCCAAUGCCGGUCCCAAGCCCGGAUAAAAGUGGAGGGCGCGG, the self-cleavage turned out to be 0.03.
Regarding CCGCCUAACUCUGCCAAUGCCGGUCCCAAGCCCGGAUAAAACUGGAGGGGGCGG, the self-cleavage came to 0.04.
Take CCGCCUAACUCUGCCAAUGCCGGUCCCAAGCCCGGAUAAAAAUGGAGGGGGCGG: the self-cleavage amounted to 0.04.
As to CCGCCUAACUCUGCCAAUGCCGGUCCCAAGCCCGGAUAAAAUUGGAGGGGGCGG, the self-cleavage stood at 0.02.
For the variant CCGCCUAACAAUGCCAAUGUCGGUCCCAAGCCCGGAUAAAAGUGGAGGGGGCGG, the self-cleavage was determined as 0.66.
Turning to CCGCCUAACAAUGCCAAUGGCGGUCCCAAGCCCGGAUAAAAGUGGAGGGGGCGG, the self-cleavage is 0.06.
Consider CCGCCUAACAAUGCCAAUGACGGUCCCAAGCCCGGAUAAAAGUGGAGGGGGCGG, for which the self-cleavage amounted to 0.62.
In the case of CCGCCUAACUCUGCCAAGGCCGGUCCCAAGCCCGGAUAAAAGUGGAGGGGGCGG, the self-cleavage was 0.07.
On to CCGCCUAACUCUGCCAAAGCCGGUCCCAAGCCCGGAUAAAAGUGGAGGGGGCGG, for which the self-cleavage turned out to be 0.03.
Turning to CCGCCUAACUCUGCCAACGCCGGUCCCAAGCCCGGAUAAAAGUGGAGGGGGCGG, the self-cleavage worked out at 0.05.
As for CCGCCUAACUCUGCCAAUGCCGGUCCCAACCCCGGAUAAAAGUGGAGGGGGCGG, the figure is 0.01; as for CCGCCUAACUCUGCCAAUGCCGGUCCCAAUCCCGGAUAAAAGUGGAGGGGGCGG, 0.01; as for CCGCCUAACUCUGCCAAUGCCGGUCCCAAACCCGGAUAAAAGUGGAGGGGGCGG, 0.01.
In the case of CCGCCUAACUCUGCCAAUGCCGGUCCCAAGCCGGGAUAAAAGUGGAGGGGGCGG, the self-cleavage is 0.01.
For CCGCCUAACUCUGCCAAUGCCGGUCCCAAGCCAGGAUAAAAGUGGAGGGGGCGG, the self-cleavage is 0.02.
As to CCGCCUAACUCUGCCAAUGCCGGUCCCAAGCCUGGAUAAAAGUGGAGGGGGCGG, the self-cleavage turned out to be 0.04.
In the case of CCGCCUAACUCUGCCAAUGCCGGUCCCAAGCCCGGAUAAAAGUGGAGGGGCCGG it was 0.02; in that of CCGCCUAACUCUGCCAAUGCCGGUCCCAAGCCCGGAUAAAAGUGGAGGGGACGG, 0.04.
CCGCCUAACUCUGCCAAUGCCGGUCCCAAGCCCGGAUAAAAGUGGAGGGGUCGG: the self-cleavage is 0.03.
As to CCGCCUAACAAUGCCAAUGCGGGUCCCAAGCCCGGAUAAAAGUGGAGGGGGCGG, the self-cleavage came to 0.07.
In the case of CCGCCUAACAAUGCCAAUGCAGGUCCCAAGCCCGGAUAAAAGUGGAGGGGGCGG it was 0.14.
On to CCGCCUAACAAUGCCAAUGCUGGUCCCAAGCCCGGAUAAAAGUGGAGGGGGCGG, for which the self-cleavage worked out at 0.71.
Take CCGCCUAACUCUGCCAAUGCCGGUCCCAAGCCCGGAUAAAAGUGGAGGGGGCGC: the self-cleavage is 0.04.
As for CCGCCUAACUCUGCCAAUGCCGGUCCCAAGCCCGGAUAAAAGUGGAGGGGGCGA, the self-cleavage is 0.06.
In the case of CCGCCUAACUCUGCCAAUGCCGGUCCCAAGCCCGGAUAAAAGUGGAGGGGGCGU it was 0.21; in that of CCGCCUAACAAUGCGAAUGCCGGUCCCAAGCCCGGAUAAAAGUGGAGGGGGCGG, 0.1.
As to CCGCCUAACAAUGCAAAUGCCGGUCCCAAGCCCGGAUAAAAGUGGAGGGGGCGG, the self-cleavage turned out to be 0.12.
In the case of CCGCCUAACAAUGCUAAUGCCGGUCCCAAGCCCGGAUAAAAGUGGAGGGGGCGG, the self-cleavage is 0.07.
For the variant CCGCCUAACUCUGCCAAUGCCGGUCCCAAGCCCGGAUAAAAGAGGAGGGGGCGG, the self-cleavage came to 0.79.
For the variant CCGCCUAACUCUGCCAAUGCCGGUCCCAAGCCCGGAUAAAAGGGGAGGGGGCGG, the self-cleavage turned out to be 0.59.
For the variant CCGCCUAACUCUGCCAAUGCCGGUCCCAAGCCCGGAUAAAAGCGGAGGGGGCGG, the self-cleavage came to 0.03.
As for CCGCCUAACUCUGCCAAUGCCGGUCCCAAGCCCGGAUAAAAGUGAAGGGGGCGG, the figure is 0.03; as for CCGCCUAACUCUGCCAAUGCCGGUCCCAAGCCCGGAUAAAAGUGCAGGGGGCGG, 0.02.
As for CCGCCUAACUCUGCCAAUGCCGGUCCCAAGCCCGGAUAAAAGUGUAGGGGGCGG, the figure is 0.02; as for CCGCCUAACUCUGCCAAUGCCGGUCCCAAGCCCGGAUAAAAGUGGAGGCGGCGG, 0.01.
In the case of CCGCCUAACUCUGCCAAUGCCGGUCCCAAGCCCGGAUAAAAGUGGAGGAGGCGG it was 0.04.
On to CCGCCUAACUCUGCCAAUGCCGGUCCCAAGCCCGGAUAAAAGUGGAGGUGGCGG, for which the self-cleavage was 0.02.
